Screens deposited in PubChem BioAssay by NMMLSC.
RGS7-Gao: RGS7-Galphao binding modulators, primary screen, biochemical, multiplexed bead flow cytometry | binding response (% of control), % at 10 µM | 0.35% of 220,000 active | AID 1439, 2008 | actives lie on both sides | Guanine nucleotide-binding protein G(o) subunit alpha (Homo sapiens), P09471; in the data active means binding response below about 49% or above about 150%; inconclusive means no clear call, values can overlap the other calls; inactive means in between;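 further: fluorescent Galphao held in activated GDP-AlF4 state binding bead-coupled RGS7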
Target sequence (P09471 whole entry, looked up): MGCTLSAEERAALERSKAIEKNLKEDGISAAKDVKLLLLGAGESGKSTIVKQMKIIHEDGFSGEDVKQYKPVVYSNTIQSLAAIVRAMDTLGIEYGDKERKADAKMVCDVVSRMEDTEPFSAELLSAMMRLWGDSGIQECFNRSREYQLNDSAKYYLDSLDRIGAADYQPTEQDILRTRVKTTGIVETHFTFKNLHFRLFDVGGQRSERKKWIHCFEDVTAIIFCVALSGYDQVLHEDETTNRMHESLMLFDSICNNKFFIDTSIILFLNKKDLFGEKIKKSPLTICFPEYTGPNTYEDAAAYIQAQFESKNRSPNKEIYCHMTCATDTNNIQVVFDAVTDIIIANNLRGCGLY
RGS8-Gao: RGS8-Galphao binding modulators, primary screen, biochemical, multiplexed bead flow cytometry; actives lie on both sides; 0.34% of 220,000 active; response (percent of control binding), % at 10 µM; in the data active means response below about 60% or above about 140%; inactive means in between;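 further: Galphao activated as the GDP aluminium fluoride complex binding bead-coupled RGS8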
RGS16-Gao: modulators of RGS16 binding to Galphao, primary screen, biochemical, human proteins, multiplexed bead flow cytometry. Regulator of G-protein signaling 16 (Homo sapiens) + Guanine nucleotide-binding protein …. bead-based flow cytometry RGS16-Galphao binding, fluorescence; actives lie on both sides. binding response (% of control), % at 10 µM. 0.38% of 220,000 active;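 further: Galphao activated by GDP with aluminum fluoride before binding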
RGS4-Gao reg: modulators of RGS4 binding to Galphao, primary screen, biochemical, multiplexed bead flow cytometry; Guanine nucleotide-binding protein G(o) subunit alpha (Homo sapiens), P09471; actives lie on both sides; binding response (% of control), % at 10 µM; 0.33% of 220,000 active; in the data active means binding response below about 49% or above about 150%; inactive means in between;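 further: fluorescent Galphao activated with aluminum fluoride binding bead-coupled RGS4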
ABCB1 inh: ABCB1 efflux pump inhibitors, primary screen, cell-based, multiplex, flow cytometry, ABCG2 counter-screen; 0.067% of 190,000 active; ATP-dependent translocase ABCB1 (Homo sapiens), P08183; inhibition, % at 6.6 µM; CCRF-Adr cells, JC-1 efflux; in the data active means inhibition above about 40%;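 further: higher value means more JC-1 retained so stronger ABCB1 efflux block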
ABCG2 block: ABCG2 efflux pump inhibitors, primary screen, multiplex with ABCB1, IgMXP3 cells, flow cytometry. Broad substrate specificity ATP-binding cassette transporter ABCG2 (Homo sapiens), Q9UNQ0. JC-1 efflux. inhibition, % at 6.6 µM. 0.1% of 190,000 active;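 active means inhibition above 80%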
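System: two drug-resistant human cell lines, ABCG2 and ABCB1; controls: nicardipine high and DMSO low controls; times: 10 min exposure at 25 °C with rotation, no wash; detection: flow cytometry of retained JC-1 fluorescence; read-out basis: percent efflux inhibition, scaled nicardipine 100% to DMSO 0%; doses: one concentration, 6.6 µM final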
RGS4-Gao HTS: modulators of RGS–Galpha-o binding, primary screen, biochemical, multiplexed beads, flow cytometry, RGS4/7/8/16/19 | RGS4–Galpha-o binding response, % at 10 µM | shares compounds with RGS16-Gao | AID 1504, 2009 | multiplexed bead flow cytometry | 99% of 1,600 active;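 further: fluorescently labeled Galpha-o bound to GDP with aluminium fluoride binding biotinylated RGS beads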
Target sequence (P09471 whole entry, looked up): as above
Target sequence (P49798 whole entry, looked up): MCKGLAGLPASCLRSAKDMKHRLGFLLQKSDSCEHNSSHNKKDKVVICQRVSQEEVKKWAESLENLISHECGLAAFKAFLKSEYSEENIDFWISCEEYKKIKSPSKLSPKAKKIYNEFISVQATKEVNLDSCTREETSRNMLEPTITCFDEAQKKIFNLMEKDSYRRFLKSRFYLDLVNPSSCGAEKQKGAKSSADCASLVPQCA
Avidin counter: disruption of biotin probe capture by avidin, counter-screen for RGS protein interaction modulators, biochemical, flow cytometry, bead-based; AID 1783, 2009; shares compounds with RGS16-Gao; streptavidin beads, fluorescein-biotin binding; 1,700 tested, under 10 active; inhibition, % at 10 µM;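 active means inhibition above 50%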;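 further: median green fluorescence of gated singlet beads compared with DMSO control wells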
RGS8-Gao single: RGS8-Galphao binding modulators, confirmation, biochemical, multiplexed bead flow cytometry, single concentration; shares compounds with RGS16-Gao; bead-based flow cytometry RGS8-Galphao binding, fluorescence; actives lie on both sides; binding response (% of control), % at 10 µM; 3% of 1,700 active; in the data active means binding response below about 72% or above about 130%; inactive means in between;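 further: Galphao activated as GDP AlF4 complex before binding bead RGS8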
RGS7-Gao single: RGS7-Galphao binding modulators, confirmation, biochemical, multiplexed bead flow cytometry, single concentration. bead-based flow cytometry RGS7-Galphao binding; actives lie on both sides. shares compounds with RGS16-Gao. response (percent of control binding), % at 10 µM. 7.8% of 1,700 active. AID 1837, 2009; in the data active means response below about 75% or above about 130%; inactive means in between;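 further: fluorescent Galphao activated with GDP and aluminum fluoride binding bead-coupled RGS7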
RGS16-Gao conf: modulators of RGS16-Galphao protein binding, confirmation, biochemical, single concentration, multiplexed bead flow cytometry | shares compounds with RGS16-Gao | bead-based flow cytometry; actives lie on both sides | response (% of control binding), % at 10 µM | 4% of 1,700 active; in the data active means response below about 74% or above about 130%; inactive means in between;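 further: Galphao activated as the GDP aluminium fluoride complex binding bead-coupled RGS16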
RGS4-Gao confirm: modulators of RGS4-Galphao protein binding, confirmation, biochemical, single concentration, multiplexed bead flow cytometry; 4% of 1,700 active; binding response (% of control), % at 10 µM; shares compounds with RGS16-Gao; AID 1840, 2009; actives lie on both sides; in the data active means binding response below about 74% or above about 130%; inactive means in between
RGS19-Gao conf: regulators of RGS19-Galphao binding, confirmation, biochemical, single point, multiplexed bead flow cytometry; shares compounds with RGS16-Gao; bead-based flow cytometry RGS19-Galphao binding; actives lie on both sides; response (percent of control binding), % at 10 µM; 5% of 1,700 active; in the data active means response below about 50% or above about 160%; inactive means in between
Large screens that a line does not name were inactive (follow-up assays come after a bar, where shown); [ ] = dose if it differs, or a comment. Shown are actives, neighbours in structure and some others; about 0.83% of the full set was active somewhere. Unless noted, how the calls were made is not given here.

O=C(Nc1cccc([N+](=O)[O-])c1)Nc1cccc([N+](=O)[O-])c1	none
CC1Cc2cc(/C(O)=C3/C(=O)C(=O)N(CC4CCCO4)C3c3ccco3)ccc2O1 (stereo not given)	RGS7-Gao 186[activator] | RGS4-Gao HTS 115 | Avidin counter inactive | RGS8-Gao single inactive | RGS7-Gao single inactive | RGS16-Gao conf inactive | RGS4-Gao confirm inactive | RGS19-Gao conf inactive
O=C(Nc1ccc2c(c1)oc1ccccc12)C1CC1	none
CCOC(=O)C(NCCCO)c1ccccc1 (stereo not given)	none (no result: RGS7-Gao, RGS8-Gao, RGS16-Gao, RGS4-Gao reg) | Avidin counter inactive | RGS8-Gao single inactive | RGS7-Gao single inactive | RGS16-Gao conf inactive | RGS4-Gao confirm inactive | RGS19-Gao conf inactive
COc1ccccc1C(=O)NC(C)C(c1cccs1)N1CCOCC1 (stereo not given)	none
CCc1cccc(CC)c1NC(=O)CSc1nc2ccc(N3C(=O)C4C(C3=O)[C@H]3C=C[C@@H]4C3)cc2s1 (stereo not given in full)	none
Cc1ccc(-n2cnc(N)c2C(=O)c2cccc([N+](=O)[O-])c2)cc1	RGS7-Gao inconclusive (no result: ABCB1 inh, ABCG2 block)
Cc1onc(-c2ccccc2)c1CNS(=O)(=O)c1cccc(Cl)c1	RGS7-Gao inconclusive, RGS4-Gao reg 153[activator] (no result: ABCB1 inh, ABCG2 block) | Avidin counter inactive | RGS8-Gao single inactive | RGS7-Gao single inactive | RGS16-Gao conf inactive | RGS4-Gao confirm inactive | RGS19-Gao conf inactive
Cc1ccc(C)n1-c1nccc(-c2ccco2)n1	RGS7-Gao inconclusive
COC(=O)c1c(C)[nH]c(C)c1C(C)=O	RGS7-Gao inconclusive (no result: ABCB1 inh, ABCG2 block)
COc1ccc(-n2nc(C(=O)NCC(=O)Nc3ccccn3)c3ccccc3c2=O)cc1Cl	RGS4-Gao reg 167.0[activator] | Avidin counter inactive | RGS8-Gao single inactive | RGS7-Gao single inactive | RGS16-Gao conf inactive | RGS4-Gao confirm inactive | RGS19-Gao conf inactive
COc1ccc(C2=[N+](C)CCn3cccc32)c(OC)c1	RGS16-Gao 205[activator], RGS4-Gao reg 160[activator] | Avidin counter inactive | RGS8-Gao single inactive | RGS7-Gao single inactive | RGS16-Gao conf inactive | RGS4-Gao confirm inactive | RGS19-Gao conf inactive
OC[C@@H]1CCCN1Cc1cn(-c2ccccc2)nc1-c1ccc2c(c1)OCO2	none
Cc1ccc(CNC(=O)/C=C/c2ccc(S(=O)(=O)N3CCOCC3)cc2)cc1	none
O=C(N/N=C/c1cc2c3c(c1O)CCCN3CCC2)c1ccccc1O	RGS7-Gao 14.8, RGS8-Gao 42.8, RGS4-Gao reg 25.0 | Avidin counter inactive | RGS8-Gao single inactive | RGS7-Gao single inactive | RGS16-Gao conf inactive | RGS4-Gao confirm inactive | RGS19-Gao conf inactive
Cc1oc2cc(OCc3cnn(-c4ccccc4)c3)ccc2c(=O)c1Oc1ccccc1F	none
CCN1CCN(C(CNC(=O)c2ccc3c(c2)OCO3)c2cccnc2)CC1 (stereo not given)	none
Cc1ccc(Nc2nnc(C3C(=O)N(C)C4(C)CC3c3cc(Br)ccc3O4)s2)cc1 (stereo not given)	none
CCOc1ccccc1-c1c2cc(O)c(=O)cc-2oc2cc(O)c(O)cc12	RGS7-Gao 42.3 | RGS4-Gao HTS 84.7 | Avidin counter inactive | RGS8-Gao single 63.8 | RGS7-Gao single 49.6 | RGS16-Gao conf 63.4 | RGS4-Gao confirm inactive | RGS19-Gao conf 39.8
CCOCCCNCC(=O)Nc1ccc(S(=O)(=O)NC(C)CC)cc1 (stereo not given)	none
Cc1cccc2sc(NC(=O)[C@@H]3CCCN3C(=O)c3cccs3)nc12	RGS16-Gao 211.3[activator] | RGS4-Gao HTS 101.3 | Avidin counter inactive | RGS8-Gao single inactive | RGS7-Gao single inactive | RGS16-Gao conf inactive | RGS4-Gao confirm inactive | RGS19-Gao conf inactive
Cc1cc(-n2cc(Br)c(=O)[nH]c2=O)nc(-c2ccccc2)n1	RGS7-Gao inconclusive (no result: ABCB1 inh, ABCG2 block)
C=CCNC(=O)c1onc(CSc2ccncc2)c1C(=O)NCC=C	RGS7-Gao inconclusive (no result: ABCB1 inh, ABCG2 block)
Nc1nc(SCC(=O)Nc2ccccc2)[nH]c(=O)c1-c1ccccc1	none (no result: RGS7-Gao, RGS8-Gao, RGS16-Gao, RGS4-Gao reg) | Avidin counter inactive | RGS8-Gao single inactive | RGS7-Gao single inactive | RGS16-Gao conf inactive | RGS4-Gao confirm inactive | RGS19-Gao conf inactive
